The record followed here is ChEMBL document CHEMBL4138261, “SAR Studies of Indole-5-propanoic Acid Derivatives To Develop Novel GPR40 Agonists” (ACS Med Chem Lett, 2017).

Active and inactive are the calls of the source.

As usually defined, the EC50 is the midpoint of the concentration-response curve. High values mean lower potency in that assay, low ones higher potency in that assay.

Data set [1] addresses Free fatty acid receptor 1 (Homo sapiens, UniProt O14842). In words: Agonist activity at human GPR40 expressed in CHO cells after 24 hrs by NFAT-luciferase reporter gene assay. In kind it is functional, cell-based. On the technique in general: Reporter assays use an easily measured gene product as a stand-in for the process of interest.
Data set [2] addresses T1, Peroxisome proliferator-activated receptor gamma (Homo sapiens) (UniProt P37231).
T1 sequence (whole entry): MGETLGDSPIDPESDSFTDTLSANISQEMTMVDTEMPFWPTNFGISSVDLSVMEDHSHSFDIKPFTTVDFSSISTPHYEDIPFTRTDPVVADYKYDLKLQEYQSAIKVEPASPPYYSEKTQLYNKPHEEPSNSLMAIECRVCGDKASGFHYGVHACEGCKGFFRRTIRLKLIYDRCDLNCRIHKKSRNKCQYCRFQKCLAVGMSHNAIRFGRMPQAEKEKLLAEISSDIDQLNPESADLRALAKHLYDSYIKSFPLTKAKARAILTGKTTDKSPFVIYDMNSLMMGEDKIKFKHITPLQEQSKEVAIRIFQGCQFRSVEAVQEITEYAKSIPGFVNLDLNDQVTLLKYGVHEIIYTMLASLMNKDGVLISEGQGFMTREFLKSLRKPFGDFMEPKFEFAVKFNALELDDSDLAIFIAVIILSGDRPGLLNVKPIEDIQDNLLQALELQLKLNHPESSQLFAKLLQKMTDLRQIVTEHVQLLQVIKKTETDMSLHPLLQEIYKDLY
In words: Transactivation of human PPARgamma expressed in CHO cells at 10 uM after 24 hrs by luciferase reporter gene assay relative to rosiglitazone. In kind it is cell-based. The procedure, abridged: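 Luciferase reporter transactivation assay for PPARγ; compounds tested at 10 μM; activity expressed as percent of 1 μM rosiglitazone; no activity defined as >25 μM.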

Data set [3] deals with T2, Peroxisome proliferator-activated receptor gamma (Homo sapiens, UniProt P37231).
T2 sequence (P37231 whole entry): T1 sequence (whole entry)
Put plainly: Transactivation of human PPARgamma expressed in CHO cells after 24 hrs by luciferase reporter gene assay. In kind it is cell-based.

The target of data set [4] is Free fatty acid receptor 1 (Mus musculus) (UniProt Q76JU9). In words: Agonist activity at GPR40 in mouse MIN6 cells assessed as increase in 17 mM glucose-stimulated insulin secretion at 1 and 10 uM after 2 hrs by ELISA relative to glucose. In kind it is functional, cell-based. The method in brief:
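GSIS in MIN6 insulinoma cells stimulated with 17 mM glucose; insulin secretion compared with 17 mM glucose alone by Student's test (*p ≤ 0.05, **p ≤ 0.025, ***p ≤ 0.01).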

Data set [5] in a line: Intrinsic clearance in human liver microsomes at 1 uM after 30 mins in presence of NADPH by UPLC-MS analysis. In kind it is ADME, microsome. Conditions: 0.5 h. The procedure, abridged: (§1)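 Liver microsomal stability; intrinsic clearance reported in μL/min/mg.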
The nature of data set [6]: Intrinsic clearance in CD-1 mouse liver microsomes at 1 uM after 30 mins in presence of NADPH by UPLC-MS analysis. In kind it is ADME, microsome. Conditions: 0.5 h. The method in brief: as §1
For orientation: Liver microsomes are vesicles of endoplasmic reticulum, rich in cytochrome P450 enzymes.

Sequence of Free fatty acid receptor 1 (Mus musculus) (Q76JU9 whole entry): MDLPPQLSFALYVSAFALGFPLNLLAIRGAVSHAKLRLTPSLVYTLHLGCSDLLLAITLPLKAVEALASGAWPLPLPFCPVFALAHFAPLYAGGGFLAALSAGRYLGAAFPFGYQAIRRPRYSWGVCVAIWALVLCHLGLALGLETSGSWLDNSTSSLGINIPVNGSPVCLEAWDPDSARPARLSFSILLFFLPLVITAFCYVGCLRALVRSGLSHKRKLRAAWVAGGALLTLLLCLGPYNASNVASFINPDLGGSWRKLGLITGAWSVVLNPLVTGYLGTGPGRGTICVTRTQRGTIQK
Sequence of Free fatty acid receptor 1 (O14842 whole entry): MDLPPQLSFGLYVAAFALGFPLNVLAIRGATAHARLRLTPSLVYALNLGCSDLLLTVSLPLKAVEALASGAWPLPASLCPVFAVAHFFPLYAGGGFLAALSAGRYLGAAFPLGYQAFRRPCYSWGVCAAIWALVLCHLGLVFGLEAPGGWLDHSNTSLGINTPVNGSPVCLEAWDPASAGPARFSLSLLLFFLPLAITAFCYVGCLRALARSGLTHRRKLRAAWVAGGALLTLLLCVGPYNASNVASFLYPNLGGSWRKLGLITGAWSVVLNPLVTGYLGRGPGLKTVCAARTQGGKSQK

For `Cn1c(-c2cccc(Cl)c2)cc2cc(CCC(=O)O)ccc21`, the EC50 in data set [1] was > 10 µM.
As to `Cc1ncccc1-c1cc2cc(CCC(=O)O)ccc2[nH]1`, the results for the EC50 in data set [1] and in data set [3] were > 25 µM and 56.9 µM, respectively. The compound also came in with an Activity in data set [2] of 64%.
The compound `CCc1ccccc1-c1cc2cc(CCC(=O)O)ccc2[nH]1` showed an EC50 in data set [1] of 1.8 µM. In data set [2], this compound gave an Activity of 7%.
In the case of `COc1ccc(-c2cc3cc(CCC(=O)O)ccc3[nH]2)cc1`, the EC50 in data set [1] is > 25 µM. The compound also registered an Activity in data set [2] of 5%.
In the same order, the values of `O=C(O)CCc1ccc2[nH]c(-c3ccccc3F)cc2c1` are 1.21 µM and 3%.
The compound `O=C(O)CCc1ccc2[nH]c(-c3ccccc3C(F)(F)F)cc2c1` registered an EC50 in data set [1] of 1.31 µM. The same compound yielded an Activity in data set [2] of 8%.
With `Cc1cc(OCCCS(C)(=O)=O)cc(C)c1-c1cccc(COc2ccc3c(c2)OC[C@H]3CC(=O)O)c1`, in data set [4], the fold change (FC) worked out at 1.7.
For the compound `O=C(O)CCc1ccc2[nH]c(-c3cccc(Cl)c3)cc2c1`, the CLH came to 4.3 µL/min in data set [5] and 11.3 µL/min in data set [6]. Moreover, the values for the half-maximal effective concentration (EC50) in data set [1] and in data set [3] were 0.0378 µM and 2.4 µM, respectively. Besides, the fold change (FC) in data set [4] turned out to be 1.7. Moreover, the Activity in data set [2] was determined as 101%.
For `CC(C)c1ccccc1-c1cc2cc(CCC(=O)O)ccc2[nH]1`, in data set [1], the EC50 was > 25 µM. The Activity in data set [2] was 2%.
For `O=C(O)CCc1ccc2[nH]c(-c3ccccc3Cl)cc2c1`, the results for the CLH in data set [5] and in data set [6] were 9.2 µL/min and 14.3 µL/min, respectively. This compound also showed a half-maximal effective concentration (EC50) in data set [1] of 0.0546 to 0.0586 µM. Also, the fold change (FC) in data set [4] was found to be 1.4. Also, the Activity in data set [2] came out at 1%.
Take `O=C(O)CCc1ccc2[nH]c(-c3cccc(Br)c3)cc2c1`: the EC50 in data set [1] is 1.8 µM; in data set [3], 236 µM. The compound further registered an Activity in data set [2] of 56%.
Regarding `O=C(O)CCc1ccc2[nH]c(-c3ccc(Cl)cc3)cc2c1`, a half-maximal effect in data set [1] (EC50) was put at 0.778 µM. The compound also displayed an Activity in data set [2] of 1%.
Taken in the same sequence, the figures for `COc1ccccc1-c1cc2cc(CCC(=O)O)ccc2[nH]1` were > 25 µM and 0%.
With `O=C(O)CCc1ccc2[nH]c(-c3ccccc3OC(F)(F)F)cc2c1`, in data set [1], a half-maximal effect (EC50) was put at 1.02 µM. The same compound had an Activity in data set [2] of 2%.
Taken in the same sequence, the figures for `Cc1ccccc1-c1cc2cc(CCC(=O)O)ccc2[nH]1` were 0.447 µM and 4%.
`Cn1c(-c2ccc(Cl)cc2)cc2cc(CCC(=O)O)ccc21`: the EC50 in data set [1] was > 10 µM.
Take `O=C(O)CCc1ccc2[nH]c(-c3ccccc3)cc2c1`: in data set [1], the EC50 was > 25 µM. Besides, the result in data set [4] was inactive. In data set [2], this compound showed an Activity of 14%.
For the compound `Cc1cccc(-c2cc3cc(CCC(=O)O)ccc3[nH]2)c1`, in data set [1], the EC50 was > 25 µM. In addition, in data set [2], the Activity is 8%.
As to `Cc1ccc(-c2cc3cc(CCC(=O)O)ccc3[nH]2)cc1`, the EC50 in data set [1] is > 25 µM. The compound further returned an Activity in data set [2] of 4%.
On to `COc1cccc(-c2cc3cc(CCC(=O)O)ccc3[nH]2)c1`, for which the EC50 in data set [1] is > 25 µM. In data set [2], this compound had an Activity of 5%.
For `O=C(O)CCc1ccc(NCc2cccc(Oc3ccccc3)c2)cc1` [GW9508], the EC50 in data set [1] turned out to be 0.05 µM.
As for `O=C(O)CCc1ccc2[nH]c(-c3ccccc3Br)cc2c1`, the CLH is 7.1 µL/min in data set [5] and 10.4 µL/min in data set [6]. The compound also showed a 50% effective concentration (EC50) in data set [1] of 0.0094 µM. For the same compound, the fold change (FC) in data set [4] was 1.6. The Activity in data set [2] was 4%.
For `Cn1c(-c2ccccc2Br)cc2cc(CCC(=O)O)ccc21`, the EC50 in data set [1] is > 10 µM.
